Laboratory results from PubChem BioAssay AID652191 (Vanderbilt Specialized Chemistry Center, 2013).
Calls of active or inactive are those of the source. How the calls were made is not given here.

Biological target: Metabotropic glutamate receptor 5 (Rattus norvegicus) (UniProt P31424)
Test: mGlu5 allosteric site binders, biochemical, rat, HEK293A membranes, three-point Ki (AID 652191)
Settings: rmGlu5 HEK293A membranes, [3H]methoxyPEPy displacement
Outline: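 Test system: membranes from HEK293A cells with stable rat mGlu5 expression. Quantity: 50 µg membranes per well. Buffer or medium: HBSS with HEPES and probenecid, pH 7.4. Schedule: 1 h at room temperature. Reagent: 2 nM [3H]methoxyPEPy. Detection: Filter-bound radioactivity by scintillation counting. Measure: radioligand displacement by compound.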

Sequence of Metabotropic glutamate receptor 5 (Rattus norvegicus) (P31424 whole entry, looked up): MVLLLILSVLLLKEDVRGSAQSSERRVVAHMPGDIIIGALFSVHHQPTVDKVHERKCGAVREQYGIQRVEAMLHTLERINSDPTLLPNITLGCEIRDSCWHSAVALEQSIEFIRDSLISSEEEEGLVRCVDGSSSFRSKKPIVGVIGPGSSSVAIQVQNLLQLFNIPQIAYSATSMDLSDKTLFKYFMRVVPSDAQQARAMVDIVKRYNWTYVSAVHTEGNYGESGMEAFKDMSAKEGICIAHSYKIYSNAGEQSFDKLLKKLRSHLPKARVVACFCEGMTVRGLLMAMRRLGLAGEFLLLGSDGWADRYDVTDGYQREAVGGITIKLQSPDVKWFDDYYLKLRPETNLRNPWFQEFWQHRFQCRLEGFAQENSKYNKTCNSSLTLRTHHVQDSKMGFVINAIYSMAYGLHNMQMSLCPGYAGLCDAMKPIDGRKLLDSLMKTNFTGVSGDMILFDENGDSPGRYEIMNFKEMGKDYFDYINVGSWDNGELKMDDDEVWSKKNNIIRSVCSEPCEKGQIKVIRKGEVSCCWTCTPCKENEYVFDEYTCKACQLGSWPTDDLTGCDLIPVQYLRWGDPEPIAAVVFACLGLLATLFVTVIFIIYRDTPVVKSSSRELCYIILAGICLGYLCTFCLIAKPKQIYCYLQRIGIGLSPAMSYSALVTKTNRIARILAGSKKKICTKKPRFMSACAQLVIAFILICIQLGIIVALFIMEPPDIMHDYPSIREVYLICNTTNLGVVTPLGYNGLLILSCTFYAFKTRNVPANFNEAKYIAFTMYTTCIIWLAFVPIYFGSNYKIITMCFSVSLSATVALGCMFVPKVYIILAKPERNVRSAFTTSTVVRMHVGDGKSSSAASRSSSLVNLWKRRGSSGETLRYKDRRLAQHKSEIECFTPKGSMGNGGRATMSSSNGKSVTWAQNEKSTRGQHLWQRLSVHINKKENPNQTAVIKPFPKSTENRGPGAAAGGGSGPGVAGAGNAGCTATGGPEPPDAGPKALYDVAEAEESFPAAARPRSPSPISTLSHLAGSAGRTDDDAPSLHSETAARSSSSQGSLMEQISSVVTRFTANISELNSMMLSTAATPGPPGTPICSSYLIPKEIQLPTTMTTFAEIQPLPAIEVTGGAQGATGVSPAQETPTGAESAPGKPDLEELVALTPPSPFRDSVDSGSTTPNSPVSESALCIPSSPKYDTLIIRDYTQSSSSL

| Compound | Ki |
| --- | --- |
| O=C(c1ccc(C#Cc2cccc(F)c2)cc1)N1CCOCC1 | inactive |
| O=C(c1ccc(C#Cc2cccc(F)c2)cn1)N1CCCCCC1 | 3.82 nM |
| O=C(c1ccc(C#Cc2cccc(F)c2)nc1)N1CCOCC1 | inactive |
| O=C(c1ccc(C#Cc2cccc(F)c2)cn1)N1CC2CC2C1 (stereo not drawn) | 10 nM |
| CNC(=O)c1ccc(C#Cc2cccc(F)c2)cc1 | inactive |
| O=C(c1ccc(C#Cc2cccc(F)c2)cn1)N1CCC(F)(F)C1 | 10 nM |
| O=C(c1ccc(C#Cc2cccc(F)c2)cn1)N1CC(O)(c2ccccc2)C1 | inactive |
| O=C(c1ccc(C#Cc2cccc(F)c2)cn1)N1CCC(O)CC1 | inactive |
| CNC(=O)c1ccc(C#Cc2cccc(F)c2)cn1 | inactive |
| O=C(c1ccc(C#Cc2cccc(F)c2)cn1)N1CCC(F)(F)CC1 | 4.42 nM |
| O=C(c1ccc(C#Cc2cccc(F)c2)cn1)N1CC(F)C1 | 70 nM |
| O=C(c1ccc(C#Cc2cccc(F)c2)cn1)N1CCCC1 | 20 nM |
| O=C(c1ccc(C#Cc2cccc(F)c2)cn1)N1CCC1 | 40 nM |
| O=C(c1ccc(C#Cc2cccc(F)c2)cn1)N1CCCCC1 | 10 nM |
| O=C(c1ccc(C#Cc2cccc(F)c2)cc1)N1CCC1 | 40 nM |
| CC1CCN1C(=O)c1ccc(C#Cc2cccc(F)c2)cn1 (stereo not drawn) | 4.83 nM |
| O=C(c1ccc(C#Cc2cccc(F)c2)nc1)N1CCC1 | inactive |
| O=C(c1ccc(C#Cc2cccc(F)c2)cn1)N1CCOCC1 | 70 nM |
